The source made the active and inactive calls. The calls are words filed in the database; no cut-off is given here.
Experiments:
[1] = target: T1, Fatty-acid amide hydrolase 1 (Homo sapiens, UniProt O00519); assay: Inhibition of FAAH in human U937 cells assessed as reduction in [3H]ethanolamine formation using [ethanolamine-1-3H]AEA as substrate incubated for 15 mins by liquid scintillation spectroscopy; assay type: cell-based, U-937
T1 sequence (O00519 whole entry): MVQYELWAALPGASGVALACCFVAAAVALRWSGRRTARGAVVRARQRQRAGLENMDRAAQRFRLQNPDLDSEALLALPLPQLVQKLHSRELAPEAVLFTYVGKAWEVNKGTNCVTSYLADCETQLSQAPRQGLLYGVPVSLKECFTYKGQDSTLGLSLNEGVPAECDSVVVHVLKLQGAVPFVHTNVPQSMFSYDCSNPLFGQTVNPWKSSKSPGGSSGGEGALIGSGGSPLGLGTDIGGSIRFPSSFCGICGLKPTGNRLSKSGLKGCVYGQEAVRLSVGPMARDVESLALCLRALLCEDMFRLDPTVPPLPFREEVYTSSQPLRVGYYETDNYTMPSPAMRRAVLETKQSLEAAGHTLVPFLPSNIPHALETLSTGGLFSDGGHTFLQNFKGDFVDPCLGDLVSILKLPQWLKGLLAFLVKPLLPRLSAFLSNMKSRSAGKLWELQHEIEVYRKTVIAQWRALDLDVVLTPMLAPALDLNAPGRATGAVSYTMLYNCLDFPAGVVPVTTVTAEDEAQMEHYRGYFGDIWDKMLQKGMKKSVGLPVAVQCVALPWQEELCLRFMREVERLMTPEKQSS
Method in brief: (§1)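 Intact U937 cells (1.0 × 10^6) in Tris-HCl 10 mM, EDTA 1 mM, 0.1% BSA, pH 8, given compound at 37 °C. Then 15 min at 37 °C with shaking. MAGL: 10 µM 2-OG plus 0.5 nM [3H]2-OG. FAAH: 1 µM AEA plus 2 nM [3H]AEA. Aqueous-phase tritium counted; three experiments in triplicate.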

[2] = target: T2, Monoglyceride lipase (Homo sapiens) (UniProt Q99685); assay: Reversible inhibition of human recombinant MAGL using 4-nitrophenylacetate as substrate at 2 uM preincubated with enzyme for 60 mins followed by 40X dilution and 15 mins later incubated with substrate by microplate reader assay; settings: time 75.0 min
T2 sequence (whole entry): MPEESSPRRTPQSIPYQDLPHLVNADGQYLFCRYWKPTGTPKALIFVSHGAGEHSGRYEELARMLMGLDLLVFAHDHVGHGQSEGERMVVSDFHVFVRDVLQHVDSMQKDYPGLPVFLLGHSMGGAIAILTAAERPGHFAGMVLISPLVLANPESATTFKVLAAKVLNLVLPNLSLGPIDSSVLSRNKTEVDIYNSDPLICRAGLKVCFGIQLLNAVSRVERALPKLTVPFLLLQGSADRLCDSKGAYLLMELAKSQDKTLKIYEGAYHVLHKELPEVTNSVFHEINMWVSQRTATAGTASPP
Method in brief: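 MAGL (880 ng) incubated 60 min at room temperature with compound at 2 µM in Tris pH 7.2, then diluted 40-fold in buffer. After 15 min, 4-NPA 500 µM stock added and activity read as in the main assay. Compared with 2000 nM and 50 nM undiluted; triplicates of two experiments.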

[3] = target: T3, Lysophosphatidylserine lipase ABHD12 (Homo sapiens, UniProt Q8N2K0); assay: Inhibition of human ABHD12 expressed in HEK293 cells using [3H]2-OG as substrate preincubated for 30 mins followed by substrate addition and measured after 5 mins by liquid scintillation spectroscopy; assay type: cell-based
T3 sequence (Q8N2K0 whole entry): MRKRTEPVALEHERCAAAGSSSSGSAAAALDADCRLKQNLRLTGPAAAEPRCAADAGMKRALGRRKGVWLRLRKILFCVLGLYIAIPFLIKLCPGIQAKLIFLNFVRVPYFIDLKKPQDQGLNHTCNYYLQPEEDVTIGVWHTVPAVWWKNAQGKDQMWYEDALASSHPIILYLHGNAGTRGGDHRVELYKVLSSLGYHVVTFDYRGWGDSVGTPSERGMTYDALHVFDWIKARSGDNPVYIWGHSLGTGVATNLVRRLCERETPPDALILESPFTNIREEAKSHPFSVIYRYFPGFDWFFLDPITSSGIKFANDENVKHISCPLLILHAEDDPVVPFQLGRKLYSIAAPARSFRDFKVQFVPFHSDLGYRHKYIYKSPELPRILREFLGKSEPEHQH
Method in brief: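 Homogenate (40 µg) of HEK293 cells stably transfected with human ABHD6 or ABHD12, preincubated with compound 30 min at 37 °C in […], 0.1% BSA, pH 7.6. 2-OG 10 µM added for 5 min at 37 °C. Stopped with CHCl3:MeOH; aqueous tritium counted; blanks and nontransfected HEK293 hydrolysis subtracted. Screening at 10 µM.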

[4] = target: T2, Monoglyceride lipase (Homo sapiens); assay: Reversible inhibition of human recombinant MAGL using 4-nitrophenylacetate as substrate preincubated with enzyme for 0 to 60 mins followed by substrate addition by microplate reader assay; settings: time 0-60 min
Method in brief: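 MAGL (11 ng/well) preincubated with compound in DMSO for 0, 30 or 60 min. Reaction then started with 4-NPA 500 µM stock, same buffer and read-out as the main assay. IC50 at each time; triplicates of two independent experiments.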

[5] = target: T4, Monoglyceride lipase (Homo sapiens, UniProt Q99685); assay: Inhibition of MAGL in human U937 cells assessed as reduction in [3H]glycerol formation using [1,2,3-3H]2-OG as substrate incubated for 15 mins by liquid scintillation spectroscopy; assay type: cell-based, U-937; method in brief: as §1
T4 sequence (Q99685 whole entry): T2 sequence (whole entry)

[6] = target: T5, Fatty-acid amide hydrolase 1 (Homo sapiens) (UniProt O00519); assay: Inhibition of FAAH in human U937 cells assessed as reduction in [3H]ethanolamine formation using [ethanolamine-1-3H]AEA as substrate at 10 uM incubated for 15 mins by liquid scintillation spectroscopy; assay type: cell-based; settings: U-937; method in brief: as §1
T5 sequence (whole entry): T1 sequence (O00519 whole entry)

[7] = tested on: HCT-116; assay: Antiproliferative activity against human HCT116 cells as reduction in cell growth measured after 96 hrs by Celltiter-glo luminescent assay; assay type: functional, cell-based; settings: HCT-116, 96 h
Method in brief: (§2)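 Cell lines kept at 37 °C, 5% CO2; 5 × 10^2 cells per well, compound added the day after seeding at 200 to 0.02 µM. Viability read after 96 h by CellTiter-Glo luminescence. IC50 from logistic dose-response curves, in triplicate; error bars are SD.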

[8] = tested on: OVCAR-3; assay: Antiproliferative activity against human OVCAR3 cells as reduction in cell growth measured after 96 hrs by Celltiter-glo luminescent assay; assay type: functional, cell-based; settings: OVCAR-3, 96 h; method in brief: as §2
[9] = target: Cannabinoid receptor 2 (Homo sapiens, UniProt P34972); assay: Displacement of [3H]CP55940 from human CB2 receptor incubated for 90 mins by radioligand binding assay
Cannabinoid receptor 2, sequence (P34972 whole entry): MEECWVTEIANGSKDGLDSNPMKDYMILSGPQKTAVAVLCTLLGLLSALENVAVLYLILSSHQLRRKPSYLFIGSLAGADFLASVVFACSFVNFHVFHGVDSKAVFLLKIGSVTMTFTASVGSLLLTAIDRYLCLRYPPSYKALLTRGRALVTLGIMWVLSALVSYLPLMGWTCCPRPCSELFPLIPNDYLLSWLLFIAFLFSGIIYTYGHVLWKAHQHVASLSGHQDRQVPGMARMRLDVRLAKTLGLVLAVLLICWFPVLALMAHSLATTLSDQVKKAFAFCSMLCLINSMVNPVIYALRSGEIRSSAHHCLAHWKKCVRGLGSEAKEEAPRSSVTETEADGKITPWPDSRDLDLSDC
Method in brief: (§3)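 Membranes expressing hCB1 or hCB2 in 50 mM Tris-HCl, 2.5 mM EDTA, 5 mM MgCl2, 0.5% BSA, pH 7.4, incubated with compound and 0.5 nM [3H]CP55,940 for 90 min at 30 °C. Nonspecific binding with 10 µM […]; filtered and counted. Screening at 10 µM; two experiments in triplicate.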

[10] = target: Cannabinoid receptor 1 (CB1) (Homo sapiens, UniProt P21554); assay: Displacement of [3H]CP55940 from human CB1 receptor at 10 uM incubated for 90 mins by radioligand binding assay; settings: probe [3H]CP55940; method in brief: as §3
Cannabinoid receptor 1 (CB1), sequence (P21554 whole entry): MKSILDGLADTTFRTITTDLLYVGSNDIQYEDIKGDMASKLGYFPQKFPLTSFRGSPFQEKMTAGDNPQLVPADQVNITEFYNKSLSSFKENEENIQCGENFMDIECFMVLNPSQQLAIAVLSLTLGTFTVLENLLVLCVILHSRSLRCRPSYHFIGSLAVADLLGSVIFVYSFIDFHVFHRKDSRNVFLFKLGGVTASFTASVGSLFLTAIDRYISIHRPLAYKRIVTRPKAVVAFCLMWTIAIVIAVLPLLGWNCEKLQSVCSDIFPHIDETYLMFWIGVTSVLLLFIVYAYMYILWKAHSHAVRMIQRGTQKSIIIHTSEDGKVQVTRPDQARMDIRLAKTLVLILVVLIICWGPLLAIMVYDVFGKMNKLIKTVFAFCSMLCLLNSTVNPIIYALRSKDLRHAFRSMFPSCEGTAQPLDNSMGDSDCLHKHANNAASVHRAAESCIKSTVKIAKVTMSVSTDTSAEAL

Row | IC50 [1] [µM] | inhibition [2] | IC50 [3] [µM] | inhibition [4] | IC50 [5] [µM] | inhibition [6] [%] | IC50 [7] [µM] | IC50 [8] [µM] | IC50 [9] [µM] | inhibition at 1.5 h, 10 µM [10] [%] | SMILES
1 | > 10 | Active | > 10 | Active | 0.868 | < 10 | 5.1 | > 100 | > 10 | < 10 | O=C(c1ccc(Sc2ccccc2)cc1)C1CCN(C(=O)c2cc(O)ccc2F)CC1
2 | > 10 | Active | > 10 | Active | 0.844 | < 10 | 17 | 20.7 | > 10 | < 10 | O=C(c1ccc(Cc2ccccc2)cc1)C1CCN(C(=O)c2cc(O)ccc2F)CC1
3 | > 10 | Active | > 10 | Active | 0.568 | 22 | 15 | > 100 | > 10 | < 10 | O=C(c1ccc(Sc2ccccc2)cc1)C1CCN(C(=O)c2cc(O)c(F)cc2F)CC1
4 | > 10 | Active | > 10 | Active | 1.23 | 21 | 5.3 | > 100 | > 10 | < 10 | O=C(c1ccc(Cc2ccccc2)cc1)C1CCN(C(=O)c2cc(O)c(F)cc2F)CC1

Reference: ChEMBL document CHEMBL4732057, “Design, synthesis and biological evaluation of second-generation benzoylpiperidine derivatives as reversible monoacylglycerol lipase (MAGL) inhibitors” (Eur J Med Chem, 2021)
